Measured values as given in article PMC4383763 (Journal of clinical pharmacology, 2013).

How the values were obtained:
[1] = Plasma propylene glycol concentration by GC-FID after APAP preparation; format: in vivo, human
Summary of the method: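 Crossover in volunteers given tablet or liquid APAP formulations (liquid contains 5% v/v PG), 15 mg/kg orally after a 1 h fast, on separate visits. Blood held refrigerated ≤24 h, then plasma separated by centrifugation and stored at -80 °C. PG was measured by GC-FID, first in 0–120 min samples from three subjects, then in all 30 min samples. LOD 5.0 mg/dL.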

[2] = test system: APAP-induced liver injury in mice; conditions: cited from earlier work; for effect of drug vehicles on APAP-induced liver injury: mouse model
[3] = assumed for the prediction, no reference given; cited from earlier work
CYP2E1 = conditions: cited from earlier work
Cultured hepatocytes = conditions: in the presence of PG; cited from earlier work
[4] = subjects who received 2 months of cimetidine; cited from earlier work

CC(O)CO (stereo not drawn) [PG, propylene glycol]
maximum PG concentration in plasma ([1]; 30-minute samples after liquid preparation): 9.1 mg/dL | PG detected in 30-minute samples ([1]; following ingestion of the liquid preparation, limit of detection 5.0 mg/dL): 9 out of 15 | PG detected in samples ([1]; solid group, limit of detection 5.0 mg/dL): none | hepatocellular damage following a toxic APAP dose ([2]; mice pretreated with the substance): reduced hepatocellular damage | effect of drug vehicles on APAP-induced liver injury [2]: protective | volume of distribution of PG [3]: 0.58 L/kg | type of CYP2E1 inhibition (CYP2E1): competitive inhibitor | susceptibility of cultured hepatocytes to APAP-induced necrosis (Cultured hepatocytes): less susceptible

CN(C)C=O [dimethylformamide]
effect of drug vehicles on APAP-induced liver injury [2]: protective

CCO [ethanol]
effect of drug vehicles on APAP-induced liver injury [2]: protective

CN/C(=N/CCSCc1nc[nH]c1C)NC#N [cimetidine]
urinary APAP-mercapturate following therapeutic APAP dosing [4]: decreased

C[S+](C)[O-] [dimethylsulfoxide]
effect of drug vehicles on APAP-induced liver injury [2]: protective
